Reference: paper PMC8892090 (Bioactive Materials, 2021)

Tests used:
[1] = tested on: 786-O (Renal Cell Carcinoma, RCC) xenograft mice; test: In vivo fluorescence imaging and biodistribution, 786-O xenograft
Summary of the method: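 Mice received 5 × 10⁶ 786-O cells in PBS subcutaneously in the right hind. At tumour volumes of about 200 mm³, test compound (200 μM, 200 μL) was given intravenously. Whole-body NIR fluorescence was imaged on a Maestro IVIS at 1, 2, 4, 8, 12, 24, 48 and 72 h. Tumour, heart, liver, spleen, lung and kidney were imaged ex vivo at 24 h, and tumour tissue was examined by Bio-TEM. n = 3.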

786-O cells [2] = test: In vitro photostability under NIR laser irradiation; format: cell-based; conditions: for photobleaching of Cy: 20 μM, co-incubated with 786-O cells 4 h at 37 °C, NIR laser irradiation for 40 min (up to 3.60 kJ/cm^2), IVIS
Summary of the method: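 786-O cells were seeded at 5 × 10³ per well and allowed to adhere overnight. They were incubated with test compound (20 μM) for 4 h at 37 °C to allow self-assembly. Cells were then irradiated with a near-infrared laser, with fluorescence recorded at 0–40 min in 5 min steps. Three independent repeats.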

HepG2 cells = test: Cytotoxicity assay; format: cell-based; conditions: 24 h, series of concentrations, DMSO less than 1%, mean ± SD n = 3 (Fig. S16)
Summary of the method: (§1)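 Cells were seeded at 5 × 10³ per well in 96-well plates and allowed to adhere overnight. Test compound was serially diluted from a concentrated DMSO stock, keeping final DMSO below 1%, and incubated 24 h. Viability (%) = (As − Ab)/(Ac − Ab) × 100, using sample, blank and control wells. Three independent repeats.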

786-O cells [3] = test: Cytotoxicity assay; format: cell-based; conditions: 24 h, series of concentrations, DMSO less than 1% (Fig. 3j)
Summary of the method: as §1

[4] = Circular dichroism spectroscopy; format: physicochemical; conditions: 10 μM, deionized water, room temperature (Fig. 2c)
Summary of the method: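 Samples at 10 μM were scanned on a CD spectrometer at room temperature. Scan speed was 1200 nm min⁻¹ at 1 nm resolution, and the solution background was subtracted to correct spectra. Three independent repeats.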

healthy mice = format: in vivo; conditions: 200 μL, n = 4
786-O cells [5] = test: Cellular imaging; format: cell-based; conditions: 20 μM, 15 min, 37 °C (Fig. 3e, S14)
Summary of the method: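 Integrin αvβ3-overexpressing 786-O cells were seeded at 2 × 10⁵ cells on confocal dishes and allowed to adhere overnight. They were then exposed to test compound at 20 μM for 15 min. For time-dependent monitoring, cells were washed with PBS and the medium replaced. Imaging used a 40× objective, with fluorescence intensity quantified from images. Three independent repeats.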

MMP-2 = biological target: T1, MMP-2 (Homo sapiens, UniProt P08253); test: MMP-2 enzyme responsiveness; format: biochemical; conditions: incubated with MMP-2, new peaks for SSGGPLG and R-M1 (Fig. S7)
T1 sequence (P08253 110-660): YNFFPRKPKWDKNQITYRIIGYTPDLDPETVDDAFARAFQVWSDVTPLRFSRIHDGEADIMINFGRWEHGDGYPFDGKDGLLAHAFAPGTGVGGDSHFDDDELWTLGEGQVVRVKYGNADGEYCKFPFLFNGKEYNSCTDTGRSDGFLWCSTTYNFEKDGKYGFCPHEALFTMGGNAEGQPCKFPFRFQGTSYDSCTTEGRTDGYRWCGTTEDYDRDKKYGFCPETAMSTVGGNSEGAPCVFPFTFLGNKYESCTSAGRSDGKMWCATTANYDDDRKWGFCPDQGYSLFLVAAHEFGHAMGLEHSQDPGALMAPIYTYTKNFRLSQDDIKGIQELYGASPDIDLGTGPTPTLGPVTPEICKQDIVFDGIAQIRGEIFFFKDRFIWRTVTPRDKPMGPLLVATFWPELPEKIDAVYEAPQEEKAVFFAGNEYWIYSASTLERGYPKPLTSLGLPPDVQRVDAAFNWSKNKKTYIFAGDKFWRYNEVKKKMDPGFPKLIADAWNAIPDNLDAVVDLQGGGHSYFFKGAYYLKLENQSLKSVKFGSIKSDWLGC

[6] = Critical aggregation concentration with fluorescence probe ANS; format: physicochemical; conditions: fluorescence probe ANS (Fig. S8)
[7] = ThT and ANS fluorescent probe assay of β-sheet formation; format: physicochemical; conditions: compared with M1 and M2 group (Fig. S10)
[8] = Transmission electron microscopy of self-assembled nanofibers; format: physicochemical; conditions: 50 μM in acetonitrile: H2O = 2:3 mixed solution for 1 week (Fig. 2e, S11)
Summary of the method: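 Samples were dissolved in acetonitrile:H₂O 2:3 and stored 7 d to self-assemble fully. Then 10 μL was placed on carbon-coated copper grids and the excess blotted with filter paper after 5 min before TEM. Three independent repeats.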

[9] = 200 μM, 1 d, 7 d and 14 d post-injection

HPLC peak of intact M1 after incubation with MMP-2 (MMP-2) | Substance | course of fluorescence at the tumor site ([1]; 786-O xenograft, intravenous, 200 μM, 200 μL, imaged 1-72 h, n = 3) | photobleaching of Cy (786-O cells [2]) | impact on cell viability of HepG2 (HepG2 cells) | impact on cell viability of 786-O (786-O cells [3]) | secondary structure by CD spectrum [4] | liver function index (ALT, AST, ALP, TP, ALB, GLOB) versus PBS (healthy mice; [9]) | renal function indicators (BUN, CRE) versus PBS (healthy mice; [9]) | histology (H&E) of major organs versus PBS (healthy mice; intravenous 200 μM, 1 d post-injection) | nanofibrous structures on tumor cells (Bio-TEM) ([1]; after administration of M1 200 μM, 200 μL (Fig. 4e)) | fluorescence at the tumor site within 1 h, M1 versus M2 ([1]; intravenous, 200 μM, 200 μL, n = 3) | decrease of photodegradation rate of Cy versus M2 (786-O cells [2]; same as photobleaching test, M1 against M2) | cellular distribution by confocal imaging (786-O cells [5]) | critical aggregation concentration (CAC) to form nanofibers [6] | fluorescence intensity of ThT and ANS probes (β-sheet formation) [7] | diameter of self-assembled nanofibers (TEM) [8]
 | SSGGPGLGYLKLVFFGC(Cy)GRGD [M2] | quickly decreased after 4 h and nearly vanished at 72 h | 81% | no impact | no impact | random coiled secondary structure |  |  |  |  |  |  |  |  |  | 
vanished | SSGGPLGYLGKLVFFGC(Cy)GRGD [M1] |  | 55% | no impact | no impact | random coiled secondary structure | no noticeable difference | no noticeable difference | no histological differences | clearly observed | approximately identical fluorescence | 26% | distributed on the membrane of 786-O cells |  |  | 
 | YLGKLVFFGC(Cy)GRGD [R-M1] |  |  |  |  | β-sheet structure |  |  |  |  |  |  |  | 4.4 µM | obviously increased | 13.4 ± 3.1 nm
